Bioassay records (PubChem)
FAS-TE inh – FAS thioesterase (human) inhibition; P49327; recombinant FAS-TE, OMFH fluorogenic substrate, fluorescence endpoint; inhibition, % at 15 µM; hit rate 0.67% among 360,000;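 active = compounds whose normalised, plate-corrected inhibition of enzyme fluorescence in the single-dose primary screen is 50% or more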
SKN-1 block – blocks SKN-1 activity in C. elegans; C. elegans VP596 Pgst-4::GFP/RFP ratio, acrylamide-induced, 24 h; inhibition, % at 21.8 µM; hit rate 0.49% among 360,000; AID 624304;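 active = interference check ratio from 0.5 to 1.5 plus GFP to RFP signal ratio inhibition reaching or exceeding a fixed threshold, cut at about 30% in these data, passing the limit was not always enough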
iPSC survival up – increases survival of single human iPS cells; hiPSC single-cell survival, ATPlite luminescence; 100% = ROCK inhibitor wells, 0% = DMSO; survival enhancement, % at 20 µM; hit rate 0.044% among 360,000; in the data active = survival enhancement above about 18%;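 also: cells exposed to compounds for 16 hours before the ATP read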
DAGLB inh – blocks human DAGLB lipase activity. Q8NCG7. HEK293T DAGLB membrane lysate, EnzChek fluorogenic substrate. inhibition, % at 5.17 µM. hit rate 0.059% among 340,000. AID 504411; in the data active = inhibition above about 34%
Target sequence (Q8NCG7 whole entry, looked up): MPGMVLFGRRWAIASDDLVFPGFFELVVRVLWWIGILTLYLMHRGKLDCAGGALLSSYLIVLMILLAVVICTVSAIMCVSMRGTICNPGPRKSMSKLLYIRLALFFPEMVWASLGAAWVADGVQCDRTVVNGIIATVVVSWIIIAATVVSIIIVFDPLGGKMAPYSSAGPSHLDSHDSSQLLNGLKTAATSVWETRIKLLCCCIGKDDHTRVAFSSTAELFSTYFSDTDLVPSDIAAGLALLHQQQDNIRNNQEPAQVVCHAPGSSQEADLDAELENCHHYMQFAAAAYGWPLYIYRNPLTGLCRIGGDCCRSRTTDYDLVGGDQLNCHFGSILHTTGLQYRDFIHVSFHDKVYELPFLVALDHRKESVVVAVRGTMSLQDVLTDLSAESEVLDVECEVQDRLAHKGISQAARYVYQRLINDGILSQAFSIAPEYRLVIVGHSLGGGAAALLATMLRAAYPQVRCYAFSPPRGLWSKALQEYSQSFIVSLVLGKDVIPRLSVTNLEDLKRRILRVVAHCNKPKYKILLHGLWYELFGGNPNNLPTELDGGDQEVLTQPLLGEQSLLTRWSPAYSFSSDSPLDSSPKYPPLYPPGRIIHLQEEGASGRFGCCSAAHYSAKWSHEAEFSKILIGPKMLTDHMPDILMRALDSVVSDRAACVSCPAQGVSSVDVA
MT1-MMP act inh – blocks activation of human MT1-MMP | hit rate 0.061% among 360,000 | HT1080 RFP-PRO-GFP cells, GFP/RFP ratio fluorescence, overnight; percent of plate control window, DMSO zero | GFP/RFP ratio change, % at 20 µM;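 active = GFP/RFP ratio change of at least 30% with cell ATP level not reduced by more than half and red fluorescence within 50% of control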
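Test system: HT1080 cells expressing an RFP-PRO-GFP fluorescent reporter construct / Compound dosing: single-point 20 µM compound, 1% DMSO / Schedule: cells overnight before dosing, compound overnight, 37 °C, 5% CO2 / Evaluation: GFP/RFP fluorescence ratio / Control set: DMSO and RFP-L50D-GFP cell wells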
FAS-TE inh conf – FAS thioesterase (human) inhibition, confirmation; shares compounds with FAS-TE inh; recombinant FAS-TE, OMFH fluorogenic substrate, fluorescence; hit rate 45% among 2,300; inhibition, % at 15 µM;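 active = compounds inhibiting the enzyme by at least 50% at 15 µM in any one of the replicates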
Hits are given with their value; - = inactive; . = no result given. In the library only some 1.3% were active in any assay of this set; here they are far more common.

SMILES	FAS-TE inh	SKN-1 block	iPSC survival up	DAGLB inh	MT1-MMP act inh	FAS-TE inh conf
Cc1ccc([N+](=O)[O-])cc1NC(=O)CN(C1CCCCC1)S(=O)(=O)c1ccc(Cl)cc1	54	-	-	-	-	-
Cc1nc2ccc(NC(=O)c3cc([N+](=O)[O-])cc([N+](=O)[O-])c3Cl)cc2s1	70	-	-	-	-	89
Cc1ccc2c(CN3CCN(c4ccccc4)CC3)cc(=O)oc2c1	-	-	-	.	-	.
COC(=O)C1=C(C(=O)OC)[C@]2([C@H]3CC=CCN[C@@H](Cc4ccccc4)C(=O)N3Cc3ccccc3)C=C[C@H]1O2	54	-	-	-	-	-
COc1ccc(OCC(=O)Nc2ccc3c(c2)OCO3)cc1	-	-	-	-	-	.
CCN(C(=O)COC(=O)c1cc([N+](=O)[O-])ccc1N1CCOCC1)c1ccccc1	78	-	-	-	-	71
CC(C)(C)NC(=O)C(c1c[nH]c2ccccc12)N(C(=O)Cn1nnc(-c2ccc(Cl)cc2)n1)c1ccccc1F (centres undefined)	-	-	-	-	-	.
COc1ccc(CN(C)C(=O)COC(=O)c2cc([N+](=O)[O-])ccc2N2CCCC2)c(OC)c1OC	70	-	-	-	-	31
C[C@@H]1CN([C@@H](C)CO)S(=O)(=O)c2ccc(C#Cc3cccc(F)c3)cc2O[C@@H]1CN(C)CC1CC1	-	-	-	-	-	.
C/C(=N\N=c1/sc2ccccc2n1C)c1ccc(N2CCOCC2)cc1	-	-	-	-	-	.
C[C@@H]1CN([C@H](C)CO)C(=O)CCCn2cc(nn2)CO[C@H]1CN(C)C(=O)c1ccc2ccn(C)c2c1	-	-	-	.	-	.
CCN(Cc1ccccc1)c1ccccc1	-	-	-	-	-	.
COc1ccc([C@@H]2[C@@H]3C(=O)N(C(C)(C)C)C(=O)[C@@H]3[C@]3(Cc4ccccc4)C(=O)N(c4cccc(Cl)c4)C(=O)N23)cc1	79	-	-	-	-	-
NC(=O)C1CN(C(=O)c2nn(Cc3ccccc3)c(=O)c3ccccc23)c2ccccc2O1 (centres undefined)	-	-	-	-	-	.
CC(C)Cn1c(N)c(C(=O)COC(=O)c2cc3ccccc3cc2O)c(=O)n(C)c1=O	82	-	-	-	-	-
O=C(Nc1nnc([C@@H]2C[C@H](O)[C@@H](CO)O2)s1)c1ccc(Oc2ccccc2)cc1	-	-	-	.	-	.
Cc1cc(C)c(C#N)c(N2CCN(Cc3ccccc3)CC2)n1	-	-	-	-	-	.
CCCC(=O)Nc1ccc2c(c1)C(=O)N(C)C[C@@H](OC)[C@H](C)CN(Cc1ccc(-c3ccccn3)cc1)[C@@H](C)CO2	.	-	.	.	-	.
CCC(=O)OCCNc1cc(Sc2nc3ccccc3[nH]2)c2nonc2c1[N+](=O)[O-]	80	-	-	-	-	83
O=C1c2ccccc2C(c2nnnn2Cc2ccccc2)N1Cc1cccnc1 (centres undefined)	-	-	-	.	-	.
O=C(O)COc1ccccc1C(Nc1ccccn1)c1cc(Cl)c2cccnc2c1O (centres undefined)	54	-	-	-	-	51
COc1ccc([N+](=O)[O-])cc1NC(=O)CCC(=O)c1cccs1	65	-	-	-	-	48
CC(C)(C)N1C(=O)[C@H]2[C@@H](c3ccc(Br)cc3)N3C(=O)N(c4cccc(Cl)c4)C(=O)[C@@]3(Cc3ccccc3)[C@H]2C1=O	96	-	-	-	-	-
Cc1ccc(S(=O)(=O)N2[C@H](c3ccccc3)CC(=O)[C@@H]3CN(S(=O)(=O)c4ccccc4)[C@H](c4ccccc4)C[C@@H]32)cc1	83	-	-	.	-	-
CCCCCN(C(=O)COC(=O)CSc1ccc([N+](=O)[O-])cc1)c1c(N)n(CCCC)c(=O)[nH]c1=O	58	-	-	-	-	-
SMILES	FAS-TE inh	SKN-1 block	iPSC survival up	DAGLB inh	MT1-MMP act inh	FAS-TE inh conf
O=[N+]([O-])c1ccc(C(O)C(CO)NC(=S)Nc2ccccc2)cc1 (centres undefined)	59	-	-	-	-	55
COc1ccc(-c2nc3ccc(Br)cn3c2Cc2cccc(Cl)c2)cc1OC	-	-	-	.	-	.
Cc1ccc2c(c1)C(c1ccccc1)N(C(=O)c1cccc([N+](=O)[O-])c1)CC(=O)N2 (centres undefined)	78	-	-	-	-	87
COc1cc(CN2C[C@@H](CO)O[C@@H](n3cnc4c(NC5CCCC5)ncnc43)C2)cc(OC)c1OC	-	-	-	.	-	.
Cc1ccc(C(=O)NCC(=O)OCc2nnc(-c3ccc([N+](=O)[O-])cc3)o2)s1	53	-	-	-	-	65
CC(=O)Nc1ccc(-c2ccnc3c2CC(C(=O)NCCC(F)(F)F)O3)cc1 (centres undefined)	-	-	-	.	-	.
CCc1nc2c(OCC3CCCCC3)cccn2c1N(C)C(=O)c1ccc(C)cc1	-	-	-	.	-	.
CN(c1ccccc1)S(=O)(=O)c1ccc(C(=O)N2CCN(c3ccccc3)CC2)cc1	-	-	-	-	-	.
Cn1cc(-c2coc3c(C(=O)NCc4cccs4)cccc23)cn1	-	-	-	.	-	.
CCc1nc2c(OCc3ccc(Cl)cc3Cl)cccn2c1N(C)C(=O)CC(C)C	-	-	-	.	-	.
CC#CCN1c2ccccc2[C@]23C[C@@H](C(=O)OC)N(C(=O)NCCBr)C2=NC(C(=O)OC)=C(C(=O)OC)[C@H]13	64	-	-	-	-	-
COc1ccc([C@@H]2[C@@H]3C(=O)N(C(C)(C)C)C(=O)[C@@H]3[C@]3(Cc4ccccc4)C(=O)N(c4cccc(C)c4)C(=O)N23)cc1	-	-	-	-	-	.
Cc1noc(C)c1C(=O)N1CCC1(C)C(=O)NS(=O)(=O)c1ccc(F)cc1F (centres undefined)	-	-	-	.	-	.
CC(C)(C(=O)N1CCC1(C)C(=O)NS(=O)(=O)c1cccc(C#N)c1)c1ccccc1 (centres undefined)	-	-	-	.	-	.
COc1ccc(CCn2c(=N)c(S(=O)(=O)c3ccc(C)cc3)cc3c(=O)n4ccccc4nc32)cc1	59	-	-	-	-	-
CCN(CC(=O)NCc1cccs1)S(=O)(=O)c1ccc([N+](=O)[O-])cc1	52	-	-	-	-	52
COc1ccc([N+](=O)[O-])cc1/C=N/NC(=O)/C(=C\c1cccs1)NC(=O)c1ccccc1	79	-	-	-	-	66
CCOC1=C2CN(S(=O)(=O)c3ccc(C)cc3)[C@@H](c3ccc(CC)cc3)C[C@H]2[C@H]2C(=O)N(c3ccccc3)C(=O)[C@H]2C1	72	-	-	.	-	-
CCN(CC)S(=O)(=O)c1ccc(N2CCc3ccccc3C2)nc1	64	-	-	-	-	63
CSCC[C@H]1COC[C@@H](Cc2ccccc2)N1c1ccccc1	-	-	-	-	-	.
Cc1csc(=O)n1CC(=O)OCc1nnc(-c2ccc([N+](=O)[O-])cc2)o1	-	-	-	-	-	.
COc1ccc(-c2ccc3[nH]c4c(c3c2)CCN2C[C@@H]([C@H](C)OC(=O)Nc3cc(Cl)cc(Cl)c3)[C@@H](N(C)C(=O)Nc3cc(Cl)cc(Cl)c3)C[C@@H]42)cc1	-	-	-	-	-	.
